Hits are enriched below; roughly 2.6% of the tested compounds scored in any of these assays.
IMP-1 inhibitor – inhibitors of Pseudomonas aeruginosa IMP-1 metallo-beta-lactamase. purified IMP-1, nitrocefin hydrolysis, epi-absorbance fluorescence. inhibition, % at 5.6 µM. 290,000 tested, 0.45% active;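 active = inhibition above the mean plus 3 SD of all compounds in the same screening run, cut at about 4.5% in these data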;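 also: 0% = IMP-1 with DMSO and 100% = DMSO wells lacking enzyme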
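system = purified recombinant IMP-1 beta-lactamase | amount = 0.2 nM IMP-1, as dispensed | medium = HEPES buffer pH 7.1 with ZnSO4 and Brij 35 | times = 25 °C, 15 min preincubation, 25 min reaction | detection = plate fluorescence quenching by hydrolysis product, ex 480/em 530 nm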
ARFGAP1 inhibitor – rat ARFGAP1 inhibition. Q62848. Arfgap1-stimulated ARF1 GTP hydrolysis, GDP FP detection. inhibition, % at 16.5 µM. 360,000 tested, 0.26% active;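 active = inhibition above a per-plate limit, mean inhibition of low control wells plus 3 SD, cut at about 25% in these data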;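 also: 0% = DMSO wells with enzyme and 100% = wells lacking Arfgap1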
Target sequence (Q62848 1-136 limits assumed): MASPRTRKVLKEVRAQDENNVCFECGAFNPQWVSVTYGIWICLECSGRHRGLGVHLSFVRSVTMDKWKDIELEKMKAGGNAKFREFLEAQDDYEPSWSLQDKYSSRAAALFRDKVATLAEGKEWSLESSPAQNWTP
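Material: rat Arfgap1 GAP domain (His6, aa 1-136), purified enzyme. Also added: human ARF1(Δ1-17)-GTP substrate. Compound dosing: 16.5 µM single point, 1.26% DMSO. Timing: enzyme reaction 120 min at 25 °C after 20 min preincubation. Signal: GDP detection by fluorescence polarization. Read-out basis: percent inhibition of GAP-stimulated GDP formation, scaled between DMSO and no-Arfgap1 medians.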
PHOSPHO1 block – blocks human PHOSPHO1 phosphatase activity; recombinant PHOSPHO1, absorbance phosphatase assay; inhibition, % at 13.3 µM; 290,000 tested, 1.1% active; in the data active = inhibition above about 60%
Target sequence (Q8TCT1 whole entry, looked up): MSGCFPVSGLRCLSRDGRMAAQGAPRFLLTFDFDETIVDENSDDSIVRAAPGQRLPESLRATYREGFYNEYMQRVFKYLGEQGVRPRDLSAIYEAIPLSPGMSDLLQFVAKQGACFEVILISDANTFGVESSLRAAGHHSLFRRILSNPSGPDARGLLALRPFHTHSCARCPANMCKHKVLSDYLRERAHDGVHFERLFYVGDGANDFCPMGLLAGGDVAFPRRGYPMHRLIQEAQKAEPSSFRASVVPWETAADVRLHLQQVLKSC
Calb FLC – affects C. albicans growth with fluconazole; growth inhibition, % (test concentration not listed); 300,000 tested, 0.57% active; C. albicans CaCi-2 + fluconazole, Alamar Blue growth, 48 h;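 active = growth inhibition above about 58% in most replicates, limit read from the data, passing the limit was not always enough; inconclusive = exactly half the replicates above a set limit; inactive = most replicates below a set limit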;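 also: all wells also contain fluconazole at 8 µg/ml as a sub-toxic cotreatment; 0% = median of DMSO wells and 100% = median of geldanamycin control wells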
VIM-2 inhibitor – inhibitors of Pseudomonas aeruginosa VIM-2 metallo-beta-lactamase | purified VIM-2, nitrocefin hydrolysis, epi-absorbance fluorescence | inhibition, % at 5.6 µM | 290,000 tested, 0.89% active | AID 1527;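 active = inhibition above the mean of all tested compounds plus 3 SD, cutoff set per screening run, cut at about 7.5% in these data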;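 also: red hydrolysis product quenches plate fluorescence so inhibitors raise well fluorescence; 0% = enzyme with DMSO and 100% = DMSO without enzyme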
ASAP1 inh – ASAP1 ArfGAP inhibition; Q9ULH1; ASAP1-stimulated ARF1 GTP hydrolysis, GDP FP detection; inhibition, % at 16.5 µM; 360,000 tested, 0.19% active; AID 624377; in the data active = inhibition above about 25%;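 also: 0% = vehicle with enzyme and substrate and 100% = no enzyme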
Starred values were filed as active, the others as inactive; ? = inconclusive; · = no result given.

SMILES	IMP-1 inhibitor	ARFGAP1 inhibitor	PHOSPHO1 block	Calb FLC	VIM-2 inhibitor	ASAP1 inh
C=CCn1c(SCCN2CCCC2)nc2c([nH]c3ccccc32)c1=O	0.2	16.6	-12.6	?	10.3*	9.6
O=C(NCc1ccccc1)[C@H]1CCCN1C(=O)[C@H]1CCCN1C(=O)c1cccc(F)c1	·	18.3	·	·	·	7.0
COc1ccc(C2Nc3ccccc3C(=O)N2O)cc1OC (configuration not stated)	-1.2	8.6	35.4	97.4*	-1.8	9.8
CCOC(=O)/C(=C/C=C1\Sc2cc(OCC)c(OCC)cc2N1CC)C(C)=O	6.2*	-11.2	0.4	-29.6	6.8	-5.9
Cc1cccc(Cl)c1NC(=O)NCCCN1CCOCC1	·	-1.5	·	·	·	-10.8
CCN(CC)CCOC(=O)c1ccc(N/C=C(/C#N)c2nc(-c3cccc(OC)c3)cs2)cc1	-4.2	-1.3	12.9	10.0	-2.2	0.5
CN1CCN(c2nc(-c3ccccn3)nc3ccccc23)CC1	-22.1	-5.3	2.1	-14.4	3.0	-2.5
CC(C)n1nccc1NC(=O)Nc1ccccc1	9.1*	17.1	18.7	1.8	-0.1	-13.2
S=c1[nH]nc(-c2ccc(Cl)cc2Cl)n1Cc1ccccc1	-5.0	-5.5	60.3*	-7.8	-3.7	-7.9
COC(=O)c1ccc(N2C(=O)CC(Sc3n[nH]c(C)n3)C2=O)cc1 (configuration not stated)	-4.4	17.4	84.9*	4.5	-0.5	4.1
O=c1oc2ccccc2c2c1ncn2CCN1CCOCC1	-1.5	11.1	17.5	-1.5	-1.5	11.2
CC1=C(C(=O)O)N2C(=O)C(NC(=O)c3ccn(C)n3)C2SC1 (configuration not stated)	-0.9	5.9	44.4	-4.6	-1.0	2.6
Nc1[nH]c(C(=O)c2ccccc2)c(-c2ccc3ccccc3c2)c1C(=O)NCc1ccc(-c2ccccc2)cc1	·	-0.8	·	·	·	5.9
CN(Cc1cnn(-c2ccc(F)cc2)c1)C(=O)[C@H]1O[C@@H](n2ccc(=O)[nH]c2=O)[C@H](O)[C@@H]1O	·	-10.4	·	·	·	1.4
O=C(CC1SC(=O)N(c2ccccc2)C1=O)Nc1cccc2ccccc12 (configuration not stated)	4.8*	4.7	14.9	-6.4	-0.3	-4.6
CCCS(=O)(=O)N1CCCC(C(=O)NCCCN2CCN(c3ccc(F)cc3)CC2)C1 (configuration not stated)	5.4*	-5.2	1.5	-3.3	-1.0	11.8
O=c1[nH]c(SCc2nc3ccccc3c(=O)n2-c2ccccc2)nc2ccccc12	0.7	7.1	-3.5	-2.2	1.6	5.0
O=C(Nc1ccc2oc(=O)ccc2c1)c1ccc(-c2cccc(Cl)c2)o1	-0.5	-1.2	44.6	17.2	-3.1	23.5
COc1ccc(S(=O)(=O)N2CCCc3nc(-c4ccc(Br)cc4)ccc32)cc1	·	1.8	·	·	·	-4.3
O=C(c1ccc2c(c1)OCO2)N1CCC2(CC1)Oc1ccc(Cl)cc1C(=O)C21CC(c2cccnc2)=NO1 (configuration not stated)	·	-10.8	15.8	83.8*	·	-12.2
Cc1cccc(-n2c(-c3ccncc3)n[nH]c2=S)c1	-0.1	-2.1	5.3	4.9	2.7	-5.7
COc1ccc(C2=[N+](C)CCn3cccc32)c(OC)c1	7.2*	-5.5	-17.8	1.1	3.2	-7.6
O=C(N[C@H](C(=O)N1CCC[C@H]1C(=O)NCCc1ccccc1Cl)C1CCCCC1)c1cccs1	·	-2.3	·	·	·	-7.9
C=C(C)CNC(=S)N/N=C1\CCCCc2ccccc21	-2.5	5.5	-12.3	92.5*	-2.9	15.5
Cc1cc(C)nc(NS(=O)(=O)c2ccc(NC(=O)CSc3ncn[nH]3)cc2)n1	-2.7	5.7	61.8*	10.5	-5.9	-7.8
SMILES	IMP-1 inhibitor	ARFGAP1 inhibitor	PHOSPHO1 block	Calb FLC	VIM-2 inhibitor	ASAP1 inh
CC1=C/C(=C(\c2cc(C)c(O)c(Br)c2)c2ccccc2S(=O)(=O)O)C=C(Br)C1=O	-12.9	30.2*	29.0	16.7	-3.6	18.4
O=C(CN1C(=O)/C(=C2/SC(=S)N(CCS(=O)(=O)O)C2=O)c2ccccc21)Nc1cccc(C(F)(F)F)c1	·	-13.9	·	·	·	1.8
CCc1ccc(NC(=O)CS(=O)CC(=O)Nc2ccc(N3CCOCC3)cc2)cc1 (configuration not stated)	36.2*	5.9	20.0	-2.0	-1.0	-8.8
COc1ccc(/C=C2\Sc3ccc(C(=O)NCCCN4CCCC4)cc3N(C)C2=O)cc1OC	-0.8	9.1	39.5	-3.8	11.5*	23.7
CN1CCN(C2CN(CCc3ccccc3)S(=O)(=O)C2)CC1 (configuration not stated)	·	-12.2	·	·	·	-2.5
CCC1(C)Cc2c(sc3c2c(=O)n(-c2ccccc2)c(=O)n3C)CO1 (configuration not stated)	-2.1	-14.2	76.8*	·	0.4	3.7
CC(C)Oc1cccc(C(=O)Nc2ccc(N3CCN(C)CC3)cc2)c1	-0.5	4.8	40.8	-7.2	12.0*	-5.8
O=C(O)c1ccc(-c2ccco2)n1Cc1ccccc1	8.8*	-8.5	20.4	-5.8	1.9	9.0
CCc1nn(CC(=O)NCCN2CCOCC2)c(=O)c2cc3c(OC)cccc3n12	-0.6	6.2	-0.1	1.4	8.8*	-1.4
COc1cc(C(=S)N2CCN(c3ccccc3Cl)CC2)cc(O)c1O	-3.5	-8.9	-89.8	91.4*	-3.4	4.5
COC(=O)c1cc2c(c3c4cc(OC)ccc4n(S(=O)(=O)c4ccccc4)c13)C(=O)N(Cc1ccc(C(F)(F)F)cc1)C2	·	13.9	·	·	·	2.0
C=CCn1c(-c2sccc2C)n[nH]c1=S	-3.5	-10.1	-10.9	2.4	8.8*	-3.3
Nc1nc2ncccc2cc1C(=O)NC1CC1	·	0.8	·	·	·	1.4
O=C(Nc1nc(OCCN2CCCC2=O)cnc1/C=C\c1ccccc1)c1cc2ccccc2s1	·	7.5	·	·	·	9.9
CCN1C(=O)/C(=C2/C=Cc3ccccc3N2C)OC1=S	-2.6	0.8	65.0*	-1.3	-3.4	1.3
Cc1cnc(C(=O)OCC(=O)N(C(C)C)C(C)C)cn1	5.4*	-4.4	23.8	-26.3	0.3	-4.3
CN1CCN(C(=O)c2cnn(-c3ccccc3)c2NC(=O)c2ccccc2)CC1	-1.1	-4.9	28.8	93.7*	-4.8	13.2
CN1CCC(OC(=O)c2ccccc2)CC1	0.2	3.8	·	-6.1	-0.9	-2.5
O=[N+]([O-])c1ccc(C2CCCC/C2=N/OCc2ccccc2F)c([N+](=O)[O-])c1 (configuration not stated)	-0.6	-11.0	-13.5	23.1	0.3	-7.6
COC(=O)C1=C(C)N(C)C(=NCc2ccc3c(c2)OCO3)NC1c1ccccc1 (configuration not stated)	·	2.7	·	·	·	1.3
S=c1[nH]nc(-c2ccco2)n1/N=C/C=C/c1ccccc1	-4.2	-2.4	63.3*	-3.7	4.9	3.0
Cn1cccc1CC(=O)NNC(=S)NC(=O)c1ccc(F)cc1	1.1	11.4	91.8*	-5.1	-1.3	13.1
C[C@@H]1CN([C@@H](C)CO)C(=O)CCCn2cc(nn2)CO[C@H]1CN(C)C(=O)Nc1ccc(C(C)(C)C)cc1	·	-0.6	·	·	·	-13.2
c1cn2cc(CSC3CCCCC3)nc2s1	-2.5	5.4	-18.5	-2.1	9.1*	10.0
O=C(Nc1ccccc1)Nc1n[nH]c2nnc(-c3ccccc3)c(-c3ccccc3)c12	20.9*	-5.4	20.2	4.1	0.3	3.4
